Measured values taken from ChEMBL document CHEMBL3994579, “Synthesis and antibacterial activity of novel 3-O-descladinosylazithromycin derivatives” (2017).
≈ marks a conversion by molar mass, not a printed value.

Legend:
Assay type in all cases: functional
[1] = system: Staphylococcus aureus; experiment: Antibacterial activity against erythromycin-susceptible Staphylococcus aureus ATCC 25923 by broth microdilution method
Procedure, shortened: (§1)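 MICs were determined in vitro by broth microdilution following the NCCL-recommended method. Azithromycin and clarithromycin were run alongside as reference antibiotics on the same strain panel.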

[2] = system: Escherichia coli; experiment: Antibacterial activity against penicillin-susceptible Escherichia coli ATCC 25922 by broth microdilution method; procedure, shortened: as §1
[3] = system: Streptococcus pyogenes; experiment: Antibacterial activity against erythromycin-susceptible Streptococcus pyogenes clinical isolate by broth microdilution method; procedure, shortened: as §1
[4] = system: Pseudomonas aeruginosa; experiment: Antibacterial activity against penicillin-susceptible Pseudomonas aeruginosa ATCC 27853 by broth microdilution method; procedure, shortened: as §1
[5] = system: Bacillus subtilis; experiment: Antibacterial activity against erythromycin/penicillin-susceptible Bacillus subtilis ATCC 9372 by broth microdilution method; procedure, shortened: as §1
[6] = system: Staphylococcus epidermidis; experiment: Antibacterial activity against penicillin-resistant Staphylococcus epidermidis clinical isolate by broth microdilution method
Procedure, shortened: (§2)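 Broth microdilution per NCCL recommendation, read as minimal inhibitory concentration, run alongside azithromycin and clarithromycin references. Strains: S. pneumoniae B1 (erythromycin-resistant, ermB), A22072 (erythromycin-resistant, mefA), AB11 (erythromycin-resistant, erm and mef); S. aureus ATCC29213 ([…]); S. epidermidis clinical isolate (penicillin-resistant, not characterized).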

[7] = system: Staphylococcus aureus; experiment: Antibacterial activity against […] Staphylococcus aureus ATCC 29213 by broth microdilution method; procedure, shortened: as §2
[8] = system: Streptococcus pneumoniae; experiment: Antibacterial activity against erythromycin-resistant Streptococcus pneumoniae B1 expressing ermB gene by broth microdilution method; procedure, shortened: as §2
[9] = system: Streptococcus pneumoniae; experiment: Antibacterial activity against erythromycin-resistant Streptococcus pneumoniae A22072 expressing mefA gene by broth microdilution method; procedure, shortened: as §2
[10] = system: Streptococcus pneumoniae; experiment: Antibacterial activity against erythromycin-resistant Streptococcus pneumoniae AB11 expressing ermB/mefA genes by broth microdilution method; procedure, shortened: as §2
[11] = system: Streptococcus pyogenes; experiment: Antibacterial activity against erythromycin-resistant Streptococcus pyogenes R1 clinical isolate by broth microdilution method
[12] = system: Streptococcus pneumoniae; experiment: Potency index, ratio of azithromycin MIC to test compound MIC for erythromycin-resistant Streptococcus pneumoniae AB11 expressing ermB/mefA genes
[13] = system: Streptococcus pneumoniae; experiment: Potency index, ratio of clarithromycin MIC to test compound MIC for erythromycin-resistant Streptococcus pneumoniae AB11 expressing ermB/mefA genes
[14] = system: Streptococcus pneumoniae; experiment: Potency index, ratio of azithromycin MIC to test compound MIC for erythromycin-resistant Streptococcus pneumoniae B1 expressing ermB gene
[15] = system: Streptococcus pneumoniae; experiment: Potency index, ratio of clarithromycin MIC to test compound MIC for erythromycin-resistant Streptococcus pneumoniae B1 expressing ermB gene
[16] = system: Streptococcus pneumoniae; experiment: Potency index, ratio of azithromycin MIC to test compound MIC for erythromycin-resistant Streptococcus pneumoniae A22072 expressing mefA gene
[17] = system: Streptococcus pneumoniae; experiment: Potency index, ratio of clarithromycin MIC to test compound MIC for erythromycin-resistant Streptococcus pneumoniae A22072 expressing mefA gene
[18] = system: Bacillus subtilis; experiment: Potency index, ratio of azithromycin MIC to test compound MIC for erythromycin/penicillin-susceptible Bacillus subtilis ATCC 9372
[19] = system: Staphylococcus epidermidis; experiment: Potency index, ratio of azithromycin MIC to test compound MIC for penicillin-resistant Staphylococcus epidermidis clinical isolate
[20] = system: Streptococcus pyogenes; experiment: Potency index, ratio of azithromycin MIC to test compound MIC for erythromycin-resistant Streptococcus pyogenes R1 clinical isolate
[21] = system: Streptococcus pyogenes; experiment: Potency index, ratio of clarithromycin MIC to test compound MIC for erythromycin-resistant Streptococcus pyogenes R1 clinical isolate

SMILES | MIC [1] | MIC [2] | MIC [3] | MIC [4] | MIC [5] | MIC [6] | MIC [7] | MIC [8] | MIC [9] | MIC [10] | MIC [11] | Ratio [12] | Ratio [13] | Ratio [14] | Ratio [15] | Ratio [16] | Ratio [17] | also measured
CC[C@H]1OC(=O)[C@H](C)[C@@H](OC(=O)Nc2ccccc2C)[C@H](C)[C@@H](O[C@@H]2O[C@H](C)C[C@H](N(C)C)[C@H]2O)[C@](C)(O)C[C@@H](C)CN(C)[C@H](C)[C@H]2OC(=O)O[C@@]21C | 4 µg/mL (≈ 5.33 µM) | 64 µg/mL (≈ 85.3 µM) | 0.5 µg/mL (≈ 0.667 µM) | 64 µg/mL (≈ 85.3 µM) | 2 µg/mL (≈ 2.67 µM) | 4 µg/mL (≈ 5.33 µM) | 32 µg/mL (≈ 42.7 µM) | 32 µg/mL (≈ 42.7 µM) | 4 µg/mL (≈ 5.33 µM) | 1 µg/mL (≈ 1.33 µM) | 32 µg/mL (≈ 42.7 µM) | 256 | 128 |  |  |  |  | 
CC[C@H]1OC(=O)[C@H](C)[C@@H](OC(=O)Nc2cccc(C)c2)[C@H](C)[C@@H](O[C@@H]2O[C@H](C)C[C@H](N(C)C)[C@H]2O)[C@](C)(O)C[C@@H](C)CN(C)[C@H](C)[C@@H](OC(=O)NCc2ccccc2Cl)[C@]1(C)O | 2 µg/mL (≈ 2.24 µM) | 64 µg/mL (≈ 71.8 µM) | 0.03 µg/mL (≈ 0.0336 µM) | 64 µg/mL (≈ 71.8 µM) | 4 µg/mL (≈ 4.49 µM) | 0.25 µg/mL (≈ 0.28 µM) | 64 µg/mL (≈ 71.8 µM) | 8 µg/mL (≈ 8.97 µM) | 0.5 µg/mL (≈ 0.561 µM) | 4 µg/mL (≈ 4.49 µM) | 32 µg/mL (≈ 35.9 µM) | 8 - 256 | 8 - 256 | 8 - 256 | 8 - 256 | 8 | 8 - 256 | 
CCCCCCNC(=O)O[C@@H]1[C@@H](C)N(C)C[C@H](C)C[C@@](C)(O)[C@H](O[C@@H]2O[C@H](C)C[C@H](N(C)C)[C@H]2O)[C@@H](C)[C@H](OC(=O)Nc2ccc(OC)cc2)[C@@H](C)C(=O)O[C@H](CC)[C@@]1(C)O | 8 µg/mL (≈ 9.23 µM) | 128 µg/mL (≈ 148 µM) | 1 µg/mL (≈ 1.15 µM) | 128 µg/mL (≈ 148 µM) | 0.5 µg/mL (≈ 0.577 µM) | 0.125 µg/mL (≈ 0.144 µM) | 128 µg/mL (≈ 148 µM) | 1 µg/mL (≈ 1.15 µM) | 8 µg/mL (≈ 9.23 µM) | 1 µg/mL (≈ 1.15 µM) | 32 µg/mL (≈ 36.9 µM) | 256 | 128 | 256 | 256 | 8 - 256 | 8 - 256 | Ratio [18]: 2; Ratio [19]: 2
CCCCCCNC(=O)O[C@H]1[C@H](C)[C@@H](O[C@@H]2O[C@H](C)C[C@H](N(C)C)[C@H]2OC(C)=O)[C@](C)(O)C[C@@H](C)CN(C)[C@H](C)[C@H]2OC(=O)O[C@]2(C)[C@@H](CC)OC(=O)[C@@H]1C | 16 µg/mL (≈ 20.4 µM) | 128 µg/mL (≈ 163 µM) | 4 µg/mL (≈ 5.09 µM) | 128 µg/mL (≈ 163 µM) | 8 µg/mL (≈ 10.2 µM) | 16 µg/mL (≈ 20.4 µM) | 32 µg/mL (≈ 40.7 µM) | 64 µg/mL (≈ 81.4 µM) | 64 µg/mL (≈ 81.4 µM) | 16 µg/mL (≈ 20.4 µM) | 32 µg/mL (≈ 40.7 µM) |  |  |  |  |  |  | Ratio [20]: 8; Ratio [21]: 8
CC[C@H]1OC(=O)[C@H](C)[C@@H](O)[C@H](C)[C@@H](O[C@@H]2O[C@H](C)C[C@H](N(C)C)[C@H]2OC(=O)Nc2ccccc2)[C@](C)(O)C[C@@H](C)CN(C)[C@H](C)[C@H]2OC(=O)O[C@@]21C | 32 µg/mL (≈ 43.5 µM) | 64 µg/mL (≈ 87 µM) | 0.5 µg/mL (≈ 0.679 µM) | 32 µg/mL (≈ 43.5 µM) | 32 µg/mL (≈ 43.5 µM) | 32 µg/mL (≈ 43.5 µM) | 128 µg/mL (≈ 174 µM) | 128 µg/mL (≈ 174 µM) | 8 µg/mL (≈ 10.9 µM) | 8 µg/mL (≈ 10.9 µM) | 128 µg/mL (≈ 174 µM) |  |  |  |  |  |  | 
CC[C@H]1OC(=O)[C@H](C)[C@@H](OC(=O)Nc2ccccc2C)[C@H](C)[C@@H](O[C@@H]2O[C@H](C)C[C@H](N(C)C)[C@H]2OC(C)=O)[C@](C)(O)C[C@@H](C)CN(C)[C@H](C)[C@H]2OC(=O)O[C@@]21C | 16 µg/mL (≈ 20.2 µM) | 64 µg/mL (≈ 80.8 µM) | 1 µg/mL (≈ 1.26 µM) | 64 µg/mL (≈ 80.8 µM) | 8 µg/mL (≈ 10.1 µM) | 128 µg/mL (≈ 162 µM) | 64 µg/mL (≈ 80.8 µM) | 256 µg/mL (≈ 323 µM) | 8 µg/mL (≈ 10.1 µM) | 16 µg/mL (≈ 20.2 µM) | 256 µg/mL (≈ 323 µM) |  |  |  |  |  |  | 
CC[C@H]1OC(=O)[C@H](C)[C@@H](OC(=O)Nc2cccc(OC)c2)[C@H](C)[C@@H](O[C@@H]2O[C@H](C)C[C@H](N(C)C)[C@H]2O)[C@](C)(O)C[C@@H](C)CN(C)[C@H](C)[C@H]2OC(=O)O[C@@]21C | 16 µg/mL (≈ 20.9 µM) | 64 µg/mL (≈ 83.6 µM) | 2 µg/mL (≈ 2.61 µM) | 64 µg/mL (≈ 83.6 µM) | 16 µg/mL (≈ 20.9 µM) | 32 µg/mL (≈ 41.8 µM) | 64 µg/mL (≈ 83.6 µM) | 64 µg/mL (≈ 83.6 µM) | 16 µg/mL (≈ 20.9 µM) | 16 µg/mL (≈ 20.9 µM) | 64 µg/mL (≈ 83.6 µM) |  |  |  |  |  |  | 
CC[C@H]1OC(=O)[C@H](C)[C@@H](OC(=O)Nc2ccccc2)[C@H](C)[C@@H](O[C@@H]2O[C@H](C)C[C@H](N(C)C)[C@H]2O)[C@](C)(O)C[C@@H](C)CN(C)[C@H](C)[C@H]2OC(=O)O[C@@]21C | 2 µg/mL (≈ 2.72 µM) | 128 µg/mL (≈ 174 µM) | 0.25 µg/mL (≈ 0.34 µM) | 128 µg/mL (≈ 174 µM) | 4 µg/mL (≈ 5.44 µM) | 4 µg/mL (≈ 5.44 µM) | 128 µg/mL (≈ 174 µM) | 16 µg/mL (≈ 21.7 µM) | 16 µg/mL (≈ 21.7 µM) | 16 µg/mL (≈ 21.7 µM) | 8 µg/mL (≈ 10.9 µM) |  |  | 16 | 16 |  |  | Ratio [20]: 32; Ratio [21]: 32
CC[C@H]1OC(=O)[C@H](C)[C@@H](OC(=O)Nc2ccccc2C)[C@H](C)[C@@H](O[C@@H]2O[C@H](C)C[C@H](N(C)C)[C@H]2O)[C@](C)(O)C[C@@H](C)CN(C)[C@H](C)[C@@H](OC(=O)NCc2ccccc2)[C@]1(C)O | 1 µg/mL (≈ 1.17 µM) | 64 µg/mL (≈ 74.7 µM) | 0.03 µg/mL (≈ 0.035 µM) | 64 µg/mL (≈ 74.7 µM) | 2 µg/mL (≈ 2.33 µM) | 0.25 µg/mL (≈ 0.292 µM) | 32 µg/mL (≈ 37.3 µM) | 32 µg/mL (≈ 37.3 µM) | 0.25 µg/mL (≈ 0.292 µM) | 2 µg/mL (≈ 2.33 µM) | 128 µg/mL (≈ 149 µM) | 8 - 256 | 8 - 256 | 8 - 256 | 8 - 256 | 16 | 8 - 256 | 
